Data reported in ChEMBL document CHEMBL1153527, “Discovery of a novel series of quinolone and naphthyridine derivatives as potential topoisomerase I inhibitors by scaffold modification” (J Med Chem, 2009).
The source made the active and inactive calls. No cut-off for these calls is given here.

What was measured:
HT-29 [1] = assay: Reduction in topoisomerase 1 expression in human HT-29 cells by immunocytochemistry; type: functional, cell-based
Summary of the method: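 HT-29 and SKOV-3 cells were grown on slides and treated with compound at several concentrations, with an untreated control. Cells were fixed and permeabilised, and endogenous peroxidase was quenched with 0.3% H2O2/methanol. After blocking with 10% goat serum, slides were stained with anti-Top I (1:100, 10 h), then biotinylated secondary and avidin-biotin-HRP, and developed with DAB.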

PC-3 = assay: Cytotoxicity against p53-deficient human PC3 cells after 48 hrs by SRB assay; type: functional, cell-based; conditions: PC-3, 48 h
Summary of the method: (§1)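 Cell lines came from CCRC, Taiwan. Cells were seeded at about 5 × 10^3 per well and left overnight. They were then given serum-free medium containing 0-10 μM compound (0.08-10 μM serial dilutions) for 48 h at 37 °C. Cells were fixed with TCA (10% final), stained with SRB (0.4% final), and the dye was dissolved in 10 mM Tris with A515 read. IC50 was taken from a fitted log concentration-response curve.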

[2] = target: T1, DNA topoisomerase 1 (Homo sapiens) (UniProt P11387); assay: Induction of human recombinant topoisomerase 1-mediated cleavage of 32P-labeled linearized pRYG plasmid DNA at 2.5 uM after 30 mins by agarose gel electrophoresis
T1 sequence (whole entry): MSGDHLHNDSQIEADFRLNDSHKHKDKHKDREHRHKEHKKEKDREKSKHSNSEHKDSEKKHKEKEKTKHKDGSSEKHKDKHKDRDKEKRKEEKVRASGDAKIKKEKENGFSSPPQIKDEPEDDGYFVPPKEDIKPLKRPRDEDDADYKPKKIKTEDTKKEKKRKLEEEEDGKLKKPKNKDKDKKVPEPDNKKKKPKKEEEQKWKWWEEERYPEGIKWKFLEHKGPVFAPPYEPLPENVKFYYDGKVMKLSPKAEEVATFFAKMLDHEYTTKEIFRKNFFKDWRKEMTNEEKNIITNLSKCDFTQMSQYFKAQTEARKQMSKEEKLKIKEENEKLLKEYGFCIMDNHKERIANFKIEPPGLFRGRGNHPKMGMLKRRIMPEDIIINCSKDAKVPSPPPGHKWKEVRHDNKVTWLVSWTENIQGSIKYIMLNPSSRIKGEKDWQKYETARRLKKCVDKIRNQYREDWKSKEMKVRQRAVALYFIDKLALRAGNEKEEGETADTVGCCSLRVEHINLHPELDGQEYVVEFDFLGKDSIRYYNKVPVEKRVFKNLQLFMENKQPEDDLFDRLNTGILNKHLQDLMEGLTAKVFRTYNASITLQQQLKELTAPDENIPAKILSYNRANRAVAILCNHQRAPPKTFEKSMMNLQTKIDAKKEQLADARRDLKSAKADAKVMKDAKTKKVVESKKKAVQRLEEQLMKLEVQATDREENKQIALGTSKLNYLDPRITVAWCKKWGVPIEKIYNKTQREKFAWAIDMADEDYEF
Summary of the method: (§2)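 Recombinant human Top I was incubated with HindIII-linearised pRYG plasmid, 3'-end-labelled with [α-32P]dCTP by Klenow fill-in (about 100000 cpm per reaction). Reactions were stopped with SDS and proteinase K at 45 °C, alkali-denatured, run on a 1% agarose gel and autoradiographed.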

HT-29 [3] = assay: Cell cycle distribution in human HT-29 cells assessed as accumulation at S phase upto 10 uM by flow cytometry; type: functional
Summary of the method: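 HT-29 cells were exposed to vehicle or 1, 5 or 10 μM compound for 6, 12, 24 or 48 h. Floating and attached cells were collected, fixed in 70% ethanol and treated with 0.1% Triton X-100. They were stained with PI at 50 μg/mL plus RNaseA at 50 μg/mL for 30 min at room temperature in the dark. FL2 DNA content was read on 10000 cells by flow cytometry. The sub-G1 fraction was taken as apoptotic.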

U-937 = assay: Cytotoxicity against human U937 cells expressing p53 mutant after 48 hrs by SRB assay; type: functional, cell-based; conditions: U-937, 48 h
Mus musculus [4] = assay: Toxicity in athymic BALB/c nude mouse xenografted with human HT-29 cells assessed as change in body weight at 75 mg/kg, ip for 10 days measured after 30 days; type: organism-based; parameters: dose 75 mg/kg, route intraperitoneal; conditions: in vivo, 720 h
Summary of the method: (§3)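 Nude mouse HT-29 xenograft model as above: female athymic BALB/c, 18-22 g, n=6 per group. Dosing was i.p. daily in 400 μL for 10 consecutive days at 75 or 150 mg/kg, with saline controls. Body weight and tumour volume were recorded every 4 days, and the study ended on day 30. Weights were compared with controls by Student's t test.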

MCF7 = assay: Cytotoxicity against estrogen receptor-positive human MCF7 cells expressing wild type p53 after 48 hrs by SRB assay; type: functional, cell-based; conditions: MCF7, 48 h; summary of the method: as §1
Mus musculus [5] = assay: Toxicity in athymic BALB/c nude mouse xenografted with human HT-29 cells assessed as morbidity at 75 mg/kg, ip for 10 days measured after 30 days; type: organism-based; parameters: dose 75 mg/kg, route intraperitoneal; conditions: in vivo, 720 h; summary of the method: as §3
Mus musculus [6] = assay: Toxicity in athymic BALB/c nude mouse xenografted with human HT-29 cells assessed as change in body weight at 150 mg/kg, ip for 10 days measured after 30 days; type: organism-based; parameters: dose 150 mg/kg, route intraperitoneal; conditions: in vivo, 720 h; summary of the method: as §3
K562 = assay: Cytotoxicity against p53-deficient human K562 cells after 48 hrs by SRB assay; type: functional, cell-based; conditions: K562, 48 h
[7] = target: T1, DNA topoisomerase 1 (Homo sapiens); assay: Induction of human recombinant topoisomerase 1-mediated cleavage of 32P-labeled linearized pRYG plasmid DNA at 25 uM after 30 mins by agarose gel electrophoresis; summary of the method: as §2
Bel-7402 = assay: Cytotoxicity against human Bel7402 cells after 48 hrs by MTT assay; type: functional, cell-based; conditions: Bel-7402, 48 h
SK-OV-3 = assay: Induction of apoptosis in human SKOV3 cells assessed as apoptotic cells at 10 ug/mL after 24 hrs by annexin V/propidium iodide-based flow cytometry; type: functional
Summary of the method: (§4)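 SKOV-3 or HT-29 cells (1-5 × 10^6 cells/mL) were incubated with 0, 5 or 10 μg/mL compound for 24 h. They were then washed and stained with EGFP-Annexin V/PI and analysed immediately by flow cytometry. Annexin V+/PI− cells were scored as apoptotic; PI-permeant cells were scored as necrotic.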

HT-29 [8] = assay: Cytotoxicity against human HT-29 cells expressing p53 mutant after 48 hrs by SRB assay; type: functional, cell-based; conditions: HT-29, 48 h; summary of the method: as §1
[9] = Cytotoxicity against p53-deficient human Hep3B cells after 48 hrs by SRB assay; type: functional, cell-based, Hep 3B2; summary of the method: as §1
[10] = Solubility in assay condition at 50 uM; type: physicochemical
THP-1 = assay: Cytotoxicity against human THP1 cells expressing p53 mutant after 48 hrs by SRB assay; type: functional, cell-based; conditions: THP-1, 48 h
HeLa = assay: Cytotoxicity against p53-deficient human HeLa cells after 48 hrs by SRB assay; type: functional, cell-based; summary of the method: as §1
HT-29 [11] = assay: Induction of apoptosis in human HT-29 cells assessed as apoptotic cells at 10 ug/mL after 24 hrs by annexin V/propidium iodide-based flow cytometry; type: functional; summary of the method: as §4
[12] = test system: DNA topoisomerase 2 (Bos taurus); assay: Inhibition of topoisomerase 2 at 200 uM
HT-29 [13] = assay: Induction of apoptosis in human HT-29 cells assessed as apoptotic cells at 5 ug/mL after 24 hrs by annexin V/propidium iodide-based flow cytometry; type: functional; summary of the method: as §4

With CCn1cc(-c2nc3ccc([N+](=O)[O-])cc3o2)c(=O)c2cc(F)c(N3CCNC(C)C3)c(F)c21 (stereo unspecified) the Activity (HT-29 [1]) was “Dose-dependent effect”, the GI50 (PC-3) was 3.3 µM and the IC50 (PC-3) was 4.2 µM. For the same molecule, the Activity [2] was “Active”, the Activity (HT-29 [3]) was 5% and the IC50 (U-937) was 1.4 µM. The Activity (Mus musculus [4]) was “Non-toxic”, the GI50 (MCF7) was 3 µM and the IC50 (MCF7) was 6.8 µM. The Activity (Mus musculus [5]) was “Non-toxic”, the Activity (Mus musculus [6]) was “Non-toxic” and the IC50 (K562) was 4.6 µM. For the same molecule, the Activity [7] was “Active”, the IC50 (Bel-7402) was 0.2 µM and the Activity (SK-OV-3) was 13.6%. It also gave a GI50 (HT-29 [8]) of 1 µM, an IC50 (HT-29 [8]) of 5.5 µM and a GI50 [9] of 1.5 µM. The IC50 [9] was 3.9 µM, the solubility [10] was “Insoluble” and the IC50 (THP-1) was 3.5 µM. The GI50 (HeLa) was 1.1 µM, the IC50 (HeLa) was 2.4 µM and the Activity (HT-29 [11]) was 35.9%. For the same molecule, the inhibition [12] was “inactive” and the Activity (HT-29 [13]) was 23.5%.
